We go through 7 molecules from publication PMC9907071 (Proceedings of the National Academy of Sciences of the …, 2022).

For series [1], the target named is T1, HsDHODH (Homo sapiens, UniProt Q02127). The note with it: read-out: HsDHODH IC50; previously reported; ref [25], [27]; cited from earlier work.
For series [2], the target named is T2, AbDHODH (Acinetobacter baumannii, UniProt B7GZW7).
T2 sequence (B7GZW7 1-334): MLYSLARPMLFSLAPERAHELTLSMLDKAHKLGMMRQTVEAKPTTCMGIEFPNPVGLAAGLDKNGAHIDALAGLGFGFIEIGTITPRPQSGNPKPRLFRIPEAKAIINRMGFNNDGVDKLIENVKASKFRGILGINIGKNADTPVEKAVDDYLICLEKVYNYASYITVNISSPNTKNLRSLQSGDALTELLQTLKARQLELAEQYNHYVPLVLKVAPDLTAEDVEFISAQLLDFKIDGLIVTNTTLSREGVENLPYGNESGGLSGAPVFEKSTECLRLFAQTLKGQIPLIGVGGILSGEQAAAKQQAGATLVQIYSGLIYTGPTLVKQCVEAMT
In words: AbDHODH steady-state rate assay. The format is biochemical.

The test system of series [3] is A. baumannii HUMC1 (CR-XDR). Briefly: Antimicrobial susceptibility testing in MM. The format is cell-based, Acinetobacter baumannii. The settings on record: for EC50 / MIC: Acinetobacter baumannii, 24 h; for EC50: read-out: HUMC EC50.
Series [4] concerns A. baumannii AB307-0294. Briefly: Antimicrobial susceptibility testing in MM. The format is cell-based, Acinetobacter baumannii. The note with it: for EC50: Acinetobacter baumannii, AB3070294, 24 h, read-out: AB307 EC50; for uracil rescue of growth: AB307, 0.2 mM uracil; for cidal or static activity by CFU vs initial inoculum: AB307 and HUMC1, DSM186 at >1 µg/mL, DSM161 at highest concentrations assessed.

Series [5] deals with A. baumannii LAC-4 (MDR). In words: Antimicrobial susceptibility testing in MM. The format is cell-based. The settings on record: Acinetobacter baumannii, 24 h; for EC50: read-out: LAC-4 EC50; for MIC: read-out: LAC-4 MIC. Summed up: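 Overnight (18 h) cultures in minimal medium (MM) plus casamino acids were diluted 1:1,000 and titred on LB plates. Test compound (in DMSO) was added at various concentrations, giving about 5 × 10^5 CFU/mL final. Medium-only and DMSO wells served as controls. Plates were shaken at 37 °C for 24 h, reading Å600 every 15 min. […] There were 2–4 technical replicates per concentration, and results are mean ± SEM of multiple independent studies.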

For series [6], the system named is A. baumannii AB307-0294 isolates. In words: Susceptibility of AB307-0294 isolates recovered from DSM161-treated mice. The format is cell-based, Acinetobacter baumannii. The note with it: eight independent colonies of AB307 from three animals. An outline of the steps: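 Neutropenic BALB/c mice were infected in the thigh with AB307 and given test compound orally at 100 mg/kg at 0 and 12 h. Eight independent colonies were recovered from three sites in three animals and retested. MIC was determined by CFU at 24 h in MM, defined as growth within ± ½ log of the starting inoculum.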

For series [7], the system named is A. baumannii AB307ΔpyrD. Briefly: Time-kill assay. The format is cell-based, Acinetobacter baumannii. The note with it: pyrimidine-deficient medium.
Series [8] concerns A. baumannii AB307. Briefly: Time-kill assay. The note with it: DSM186 1 µg/mL, DSM161 17.5 µg/mL, meropenem 1 µg/mL. The format is cell-based, Acinetobacter baumannii. An outline of the steps: (§1)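 Time-kill assays were run in pyrimidine-deficient MM at a fixed compound concentration: 1 µg/mL (2.9 µM) or 17.5 µg/mL (50 µM). Untreated and meropenem 1 µg/mL (2.6 µM) comparators were included. CFU was enumerated over time against the starting inoculum. Data are mean ± SEM of 2–4 independent studies, each with 2–5 technical replicates.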

Series [9] concerns the target T1, HsDHODH. In words: biochemical.
For series [10], the system named is A. baumannii strains. Briefly: DSM186 on a panel of A. baumannii strains. The format is cell-based, Acinetobacter baumannii. The settings on record: for MIC: Acinetobacter baumannii.
Series [11] is described as follows: Microsomal stability. The format is in vitro ADME. The note with it: human liver microsomes.
The test system of series [12] is A. baumannii HUMC1. In words: Time-kill assay. The settings on record: DSM186 1 µg/mL, meropenem 1 µg/mL. The format is cell-based, Acinetobacter baumannii. Summed up:
as §1

Series [13] relates to A. baumannii AB307. Briefly: Efflux and permeability assay. The format is cell-based, Acinetobacter baumannii. The settings on record: DSM186 0.015 µg/mL.
Series [14] is described as follows: Microsomal stability. The format is in vitro ADME. The settings on record: mouse microsomes.
Setting [15] is: read-out: MIC as measured by CFU.

In brackets after ≈: the same amount, converted by molar mass. Several values for one entry are separate records, joined by “and”; a condition that tells them apart may be missing. Equal values may be shown once. Read-outs that look alike come from different tables or passages of the source.

T1 sequence (Q02127 whole entry): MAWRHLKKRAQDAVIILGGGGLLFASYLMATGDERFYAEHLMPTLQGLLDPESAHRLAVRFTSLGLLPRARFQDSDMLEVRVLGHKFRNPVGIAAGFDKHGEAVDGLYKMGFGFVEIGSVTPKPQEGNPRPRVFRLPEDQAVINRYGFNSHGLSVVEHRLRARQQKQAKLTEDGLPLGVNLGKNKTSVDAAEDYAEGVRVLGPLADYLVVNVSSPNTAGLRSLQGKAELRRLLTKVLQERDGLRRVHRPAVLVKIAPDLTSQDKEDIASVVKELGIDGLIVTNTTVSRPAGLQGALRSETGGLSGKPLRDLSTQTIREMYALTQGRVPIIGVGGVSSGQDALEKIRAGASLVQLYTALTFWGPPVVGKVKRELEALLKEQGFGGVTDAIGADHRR

On to `Cc1cc(Nc2ccc(C(F)(F)F)c(F)c2)n2ncnc2n1` [DSM125], for which the 50% inhibitory concentration (IC50) in [1] was greater than 100000 nM; in [2], 910 ± 70 nM. Besides, the concentration for a half-maximal effect (EC50) amounted to 34000 nM in [3] and 9600 nM in [4]. For the same molecule, the MIC in [3] (read-out: HUMC MIC) is 51 µM and 16 µg/mL.
As to `Cc1cc(Nc2ccc(S(F)(F)(F)(F)F)cc2)n2ncnc2n1` [DSM161], the EC50 in [5] is 4400 ± 470 nM; in series [3], 8400 ± 850 nM; in series [4], 1400 ± 300 nM. Further, the MIC in [5] was 25 µM and 8.8 µg/mL; in series [3] (read-out: HUMC MIC), 25 µM and 8.8 µg/mL; in series [3] (setting [15]), 50 µM and 17.5 µg/mL. In addition, in [6], the “change in MIC (by CFU) of colonies recovered from treated animals” value is “no change in MIC”. Moreover, the “time-kill: killing of DHODH deletion mutant” value in series [7] is reported as “neither DSM186 nor DSM161 caused increased killing”. The “time-kill: CFU over time vs starting inoculum” value in series [8] is on record as “decreased below the starting inoculum”. Further, the half-inhibitory concentration (IC50) in series [1] was greater than 100000 nM; in series [2], 300 ± 110 nM. Also, in series [3] (HUMC1 and LAC-4 vs AB307), the “fold difference in potency, drug-resistant strains vs drug-sensitive AB307” value is 3–6 fold. For the same molecule, the “uracil rescue of growth” value in series [4] is “uracil rescue was also demonstrated”. For the same molecule, the “cidal or static activity by CFU vs initial inoculum” value in [4] was “bacteriostatic”. For the same molecule, the “fold MIC by CFU higher than MIC by absorbance assay” value in series [4] (both strains (AB307, HUMC1)) is reported as 10 fold.
Regarding `Cc1cc(Nc2ccc(S(F)(F)(F)(F)F)cc2)n2ccnc2n1` [DSM186], the IC50 in series [9] was greater than 100000 nM; in series [2], 28 ± 3.8 nM. Moreover, the EC50 is 170 ± 33 nM in series [5], 170 ± 3.3 nM in series [3] and 53 ± 8.2 nM in series [4]. The MIC was 1.3 µM and 0.45 µg/mL in [5]; 0.11 to 1.09 µg/mL (≈ 0.314 to 3.11 µM) in [10] (read-out: MIC assessed by Å600); no more than 1 µg/mL in series [10] (read-out: minimal inhibitory concentration); 0.78 µM and 0.27 µg/mL in series [3] (read-out: HUMC MIC); 1.6 µM and 0.55 µg/mL in series [3] (setting [15]). Moreover, the “concentration inhibiting growth by CFU” value is 1 µg/mL and 2.9 µM in series [10] (17/23 strains, relative to starting inoculum (± ½ log) at 24 h); 2 µg/mL and 5.8 µM in [10] (remaining six strains). The “activity across strains tested” value in series [10] (30 strains including 12 CR-XDR isolates) was “active against all the 30 strains tested”. Besides, the metabolic stability entry in series [11] is “metabolically stable”; in series [14], “less stable”. Also, in series [7], the “time-kill: killing of DHODH deletion mutant” value is reported as “neither DSM186 nor DSM161 caused increased killing”. Moreover, the “time-kill: CFU over time vs starting inoculum” value in series [12] and in series [8] was “decreased below the starting inoculum” throughout. Also, in [13], the “effect of combination of PAβN and PMBN on activity” value was “less active than PMBN alone”. The “effect of efflux inhibitor PAβN on activity” value in series [13] (PAβN 70 µg/mL) is listed as “somewhat increased the activity”. The “effect of permeability-increasing agent PMBN on activity” value in series [13] (PMBN 64 µg/mL) is “somewhat increased the activity”. The “uracil rescue of growth” value in [3] (HUMC1, 0.2 mM uracil) is “rescued by the addition of uracil”; in series [4], “rescued by the addition of uracil”. The “cidal or static activity by CFU vs initial inoculum” value in series [4] is “cidal activity”.
On to `Cc1cc(Nc2ccc3c(c2)CCCC3)n2ccnc2n1` [DSM187], for which, in series [2], the 50% inhibitory concentration (IC50) stood at 170 nM.
As to `Cc1cc(Nc2ccc(C(F)(F)F)cc2)c2ccccc2n1` [DSM250], the IC50 in series [9] was greater than 100000 nM; in series [2] it was 85 ± 15 nM. For the same molecule, the EC50 in series [5] stood at 1600 nM; in series [4], 380 ± 140 nM. In addition, in [5], the MIC was 12.5 µM and 3.8 µg/mL. The “concentrations showing some off-target activity” value in series [4] (AB307, uracil rescue study) was “above 10 µM”. The “uracil rescue of growth” value in [4] is listed as “uracil rescue was also demonstrated”.
In series [2], `Cc1cc(Nc2ccc(S(F)(F)(F)(F)F)cc2)n2nc(C(C)(F)F)nc2n1` [DSM265] displayed a half-inhibitory concentration (IC50) of 590 ± 160 nM. Also, in series [4], the “uracil rescue of growth” value is reported as “uracil rescue was also demonstrated” and the EC50 worked out at 2700 ± 210 nM.
`C[C@@H](O)[C@H]1C(=O)N2C(C(=O)O)=C(S[C@@H]3CN[C@H](C(=O)N(C)C)C3)[C@H](C)[C@H]12` [meropenem, reference compound]: the “time-kill: CFU over time vs starting inoculum” value in series [8] is given as “decreased below the starting inoculum”.
